# Assay results as given in ChEMBL document CHEMBL1287779, “Indium(III) chloride catalyzed three-component coupling reaction: a novel synthesis of 2-substituted aryl(indolyl)kojic acid derivatives as potent antifungal and antibacterial agents” (2010).
# Key:
# Format in all cases: functional
# Bacillus subtilis = assay: Antibacterial activity against Bacillus subtilis MTCC 441 by broth dilution method
# Outline: (§1)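 MIC determined by broth dilution following NCCL standards. Penicillin and streptomycin were tested in parallel under identical conditions.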
# Staphylococcus aureus = assay: Antibacterial activity against Staphylococcus aureus MTCC 96 by broth dilution method; outline: as §1
# [1] = tested on: Staphylococcus epidermidis; assay: Antibacterial activity against Staphylococcus epidermidis MTCC 2639 by broth dilution method; outline: as §1
# Escherichia coli = assay: Antibacterial activity against Escherichia coli MTCC 443 by broth dilution method; outline: as §1
# Pseudomonas aeruginosa = assay: Antibacterial activity against Pseudomonas aeruginosa MTCC 741 by broth dilution method; outline: as §1
# Klebsiella pneumoniae = assay: Antibacterial activity against Klebsiella pneumoniae MTCC 618 by broth dilution method; outline: as §1
# Rhizopus arrhizus [2] = assay: Antifungal activity against Rhizopus oryzae MTCC 262 assessed as zone of inhibition at 100 ug by agar well diffusion method; conditions: read-out: IZ
# Outline: (§2)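 Agar well diffusion on potato dextrose agar. Plates were spread with 0.5 mL of a week-old culture of the test organism, and 6 mm wells were cut with a cork borer. Compounds were dissolved in DMSO at different concentrations and added to the wells, with controls included. Plates were held at 27 °C for 48 h, and inhibition zone diameters were read in mm. Three to four replicates per treatment.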
# Rhizopus arrhizus [3] = assay: Antifungal activity against Rhizopus oryzae MTCC 262 assessed as zone of inhibition at 150 ug by agar well diffusion method; conditions: read-out: IZ; outline: as §2
# Aspergillus niger [4] = assay: Antifungal activity against Aspergillus niger MTCC 282 assessed as zone of inhibition at 100 ug by agar well diffusion method; conditions: read-out: IZ; outline: as §2
# Aspergillus niger [5] = assay: Antifungal activity against Aspergillus niger MTCC 282 assessed as zone of inhibition at 150 ug by agar well diffusion method; conditions: read-out: IZ; outline: as §2
# Diutina rugosa [6] = assay: Antifungal activity against Candida rugosa NCIM 3462 assessed as zone of inhibition at 100 ug by agar well diffusion method; conditions: read-out: IZ; outline: as §2
# Diutina rugosa [7] = assay: Antifungal activity against Candida rugosa NCIM 3462 assessed as zone of inhibition at 150 ug by agar well diffusion method; conditions: read-out: IZ; outline: as §2
# Candida albicans [8] = assay: Antifungal activity against Candida albicans MTCC 227 assessed as zone of inhibition at 100 ug by agar well diffusion method; conditions: read-out: IZ; outline: as §2
# Candida albicans [9] = assay: Antifungal activity against Candida albicans MTCC 227 assessed as zone of inhibition at 150 ug by agar well diffusion method; conditions: read-out: IZ; outline: as §2
# Saccharomyces cerevisiae [10] = assay: Antifungal activity against Saccharomyces cerevisiae MTCC 36 assessed as zone of inhibition at 100 ug by agar well diffusion method; conditions: read-out: IZ; outline: as §2
# Saccharomyces cerevisiae [11] = assay: Antifungal activity against Saccharomyces cerevisiae MTCC 36 assessed as zone of inhibition at 150 ug by agar well diffusion method; conditions: read-out: IZ; outline: as §2
Structure (SMILES),MIC (Bacillus subtilis),MIC (Staphylococcus aureus),MIC [1],MIC (Escherichia coli),MIC (Pseudomonas aeruginosa),MIC (Klebsiella pneumoniae),zone of inhibition at 100 µg/disc (Rhizopus arrhizus [2]),zone of inhibition at 150 µg/disc (Rhizopus arrhizus [3]),zone of inhibition at 100 µg/disc (Aspergillus niger [4]),zone of inhibition at 150 µg/disc (Aspergillus niger [5]),zone of inhibition at 100 µg/disc (Diutina rugosa [6]),zone of inhibition at 150 µg/disc (Diutina rugosa [7]),zone of inhibition at 100 µg/disc (Candida albicans [8]),zone of inhibition at 150 µg/disc (Candida albicans [9]),zone of inhibition at 100 µg/disc (Saccharomyces cerevisiae [10]),zone of inhibition at 150 µg/disc (Saccharomyces cerevisiae [11])
CCC(c1oc(CO)cc(=O)c1O)c1c(-c2ccccc2)[nH]c2ccccc12 (stereo not given),18.8 µg/mL,9.38 µg/mL,18.8 µg/mL,9.38 µg/mL,37.5 µg/mL,75 µg/mL,0 mm,0 mm,0 mm,0 mm,0 mm,0 mm,0 mm,0 mm,14 mm,20 mm
COc1ccc(C(c2oc(CO)cc(=O)c2O)c2c(C)[nH]c3ccccc23)cc1 (stereo not given),150 µg/mL,150 µg/mL,150 µg/mL,150 µg/mL,150 µg/mL,150 µg/mL,0 mm,0 mm,0 mm,0 mm,0 mm,0 mm,0 mm,0 mm,0 mm,0 mm
COc1ccc(C(c2oc(CO)cc(=O)c2O)c2c(-c3ccccc3)[nH]c3ccccc23)cc1 (stereo not given),150 µg/mL,37.5 µg/mL,150 µg/mL,75 µg/mL,75 µg/mL,150 µg/mL,0 mm,0 mm,10 mm,14 mm,10 mm,14 mm,9 mm,12 mm,9 mm,14 mm
COc1ccc(C(c2oc(CO)cc(=O)c2O)c2c[nH]c3ccc(Br)cc23)cc1 (stereo not given),150 µg/mL,18.8 µg/mL,18.8 µg/mL,37.5 µg/mL,37.5 µg/mL,75 µg/mL,0 mm,0 mm,12 mm,18 mm,13 mm,19 mm,13 mm,18 mm,10 mm,16 mm
O=c1cc(CO)oc(C(c2ccccc2)c2c[nH]c3ccccc23)c1O (stereo not given),150 µg/mL,150 µg/mL,150 µg/mL,150 µg/mL,150 µg/mL,75 µg/mL,0 mm,0 mm,10 mm,14 mm,6 mm,9 mm,0 mm,0 mm,0 mm,0 mm
COc1ccc(C(c2oc(CO)cc(=O)c2O)c2c[nH]c3ccc(Cl)cc23)cc1 (stereo not given),150 µg/mL,2.34 µg/mL,150 µg/mL,4.68 µg/mL,4.68 µg/mL,18.8 µg/mL,0 mm,0 mm,14 mm,20 mm,0 mm,0 mm,11 mm,16 mm,16 mm,21 mm
COc1cc(C(c2oc(CO)cc(=O)c2O)c2c(C)[nH]c3ccccc23)ccc1O (stereo not given),150 µg/mL,150 µg/mL,150 µg/mL,150 µg/mL,150 µg/mL,150 µg/mL,0 mm,0 mm,0 mm,0 mm,0 mm,0 mm,0 mm,0 mm,0 mm,0 mm
Cc1[nH]c2ccccc2c1C(c1ccc(Cl)cc1)c1oc(CO)cc(=O)c1O (stereo not given),150 µg/mL,37.5 µg/mL,18.8 µg/mL,18.8 µg/mL,18.8 µg/mL,75 µg/mL,7 mm,10 mm,8 mm,12 mm,0 mm,0 mm,0 mm,0 mm,0 mm,0 mm
O=c1cc(CO)oc(C(c2cccc(Oc3ccccc3)c2)c2c[nH]c3ccccc23)c1O (stereo not given),150 µg/mL,37.5 µg/mL,18.8 µg/mL,75 µg/mL,75 µg/mL,75 µg/mL,7 mm,10 mm,11 mm,16 mm,13 mm,18 mm,14 mm,19 mm,14 mm,19 mm
O=c1cc(CO)oc(C(c2ccccc2O)c2c(-c3ccccc3)[nH]c3ccccc23)c1O (stereo not given),150 µg/mL,4.68 µg/mL,150 µg/mL,37.5 µg/mL,18.8 µg/mL,75 µg/mL,0 mm,0 mm,0 mm,0 mm,0 mm,0 mm,10 mm,14 mm,12 mm,16 mm
COc1ccc(C(c2oc(CO)cc(=O)c2O)c2c[nH]c3ccccc23)cc1 (stereo not given),150 µg/mL,37.5 µg/mL,18.8 µg/mL,150 µg/mL,75 µg/mL,75 µg/mL,0 mm,0 mm,0 mm,0 mm,6 mm,9 mm,0 mm,0 mm,0 mm,0 mm
C[C@@H]1[C@H](O)[C@@H](C)/C=C/C=C/C=C/C=C/C=C/C=C/C=C/[C@H](O[C@@H]2O[C@H](C)[C@@H](O)[C@H](N)[C@@H]2O)C[C@@H]2O[C@](O)(C[C@@H](O)C[C@@H](O)[C@H](O)CC[C@@H](O)C[C@@H](O)CC(=O)O[C@H]1C)C[C@H](O)[C@H]2C(=O)O [AMPHOTERICIN B],–,–,–,–,–,–,24 mm,–,25 mm,–,22 mm,–,23.5 mm,–,22 mm,–
CC1(C)S[C@@H]2[C@H](NC(=O)Cc3ccccc3)C(=O)N2[C@H]1C(=O)O [PENICILLIN G],1.56 µg/mL,1.56 µg/mL,3.12 µg/mL,12.5 µg/mL,12.5 µg/mL,6.25 µg/mL,–,–,–,–,–,–,–,–,–,–
Cc1[nH]c2ccccc2c1C(c1cccc(Oc2ccccc2)c1)c1oc(CO)cc(=O)c1O (stereo not given),150 µg/mL,18.8 µg/mL,150 µg/mL,75 µg/mL,75 µg/mL,75 µg/mL,0 mm,0 mm,9 mm,14 mm,11 mm,16 mm,9 mm,14 mm,10 mm,14 mm
Cc1[nH]c2ccccc2c1C(c1ccc2ccccc2c1)c1oc(CO)cc(=O)c1O (stereo not given),150 µg/mL,150 µg/mL,150 µg/mL,150 µg/mL,150 µg/mL,150 µg/mL,0 mm,0 mm,0 mm,0 mm,0 mm,0 mm,0 mm,0 mm,0 mm,0 mm
CN[C@@H]1[C@H](O[C@H]2[C@H](O[C@H]3[C@H](O)[C@@H](O)[C@H](N=C(N)N)[C@@H](O)[C@@H]3N=C(N)N)O[C@@H](C)[C@]2(O)C=O)O[C@@H](CO)[C@H](O)[C@H]1O [STREPTOMYCIN],6.25 µg/mL,6.25 µg/mL,3.12 µg/mL,6.25 µg/mL,1.56 µg/mL,3.12 µg/mL,–,–,–,–,–,–,–,–,–,–
